From ChEMBL document CHEMBL2040777, “N-Aryl-N'-(chroman-4-yl)ureas and thioureas display in vitro anticancer activity and selectivity on apoptosis-resistant glioblastoma cells: screening, synthesis of simplified derivatives, and structure-activity relationship analysis” (Eur J Med Chem, 2012)
Active and inactive are the calls of the source. The calls are words filed in the database; no cut-off is given here.

Legend:
[1] = Growth inhibition of human U373 cells after 72 hrs by MTT assay; type: functional, cell-based, U-373MG ATCC; conditions: U373 MG
How it was run: (§1)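 Glioma lines were grown in RPMI with 10% heat-inactivated FCS, 4 mM glutamine, gentamicin and penicillin-streptomycin. Cells were plated for 24 h at 10,000–40,000 cells/mL, then exposed to compound for 72 h. MTT reduction to formazan was read at 570 nm (reference 630 nm). Six replicates were run.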

[2] = tested on: T98G; experiment: Growth inhibition of human T98G cells after 72 hrs by MTT assay; type: functional, cell-based; how it was run: as §1
[3] = tested on: T98G; experiment: Selectivity index, ratio of IC50 for mouse astrocytes to IC50 for human T98G cells
[4] = tested on: Hs 683; experiment: Selectivity index, ratio of IC50 for mouse astrocytes to IC50 for human Hs683 cells
[5] = tested on: B16-F10; experiment: Growth inhibition of mouse B16F10 cells after 72 hrs by MTT assay; type: functional, cell-based; conditions: B16-F10, 72 h
[6] = Growth inhibition of human Hs683 cells after 72 hrs by MTT assay; type: functional, cell-based; conditions: Hs 683, 72 h; how it was run: as §1
[7] = Selectivity index, ratio of IC50 for mouse astrocytes to IC50 for human U373 cells; parameters: species or system U-373MG ATCC
[8] = Cell cycle arrest in human U373 cells assessed as accumulation at G0/G1 phase at 3 to 10 uM after 24 hrs by propidium iodide staining-based flow cytometric analysis; type: functional; conditions: U-373MG ATCC
[9] = tested on: U-373MG ATCC; experiment: Induction of apoptosis in human U373 cells assessed as increase in subG1 cell population at 3 to 10 uM after 24 hrs by flow cytometric analysis; type: functional, cell-based

Compound	IC50 [1]	IC50 [2]	Ratio IC50 [3]	Ratio IC50 [4]	IC50 [5]	IC50 [6]	Ratio IC50 [7]	Activity [8]	Activity [9]
CC1(C)CC(NC(=S)Nc2ccc(C#N)cc2)c2cc(Cl)ccc2O1 (centres undefined)	10 µM	10 µM	3	3	7 µM	6 µM	3		
COc1ccc(Cl)cc1CNC(=S)Nc1ccc([N+](=O)[O-])cc1	22 µM	35 µM				15 µM			
CC(=O)NC1CC(C)(C)Oc2ccc(Cl)cc21 (centres undefined)	> 100 µM								
O=[N+]([O-])c1cccc(NC(=S)NCc2cccc(Cl)c2)c1	32 µM	61 µM				41 µM			
CC1(C)CC(NC(=S)Nc2ccccc2Cl)c2cc(Br)ccc2O1 (centres undefined)	34 µM	8 µM	<5	<5	17 µM	22 µM	<5		
CC1(C)CC(NC(=O)NCc2ccccc2)c2cc(Cl)ccc2O1 (centres undefined)	66 µM	15 µM				47 µM			
COc1ccc(NC(=S)NC2CC(C)(C)Oc3ccc(Br)cc32)cc1 (centres undefined)	40 µM	33 µM				29 µM			
O=[N+]([O-])c1cccc(NC(=S)NC2CCOc3ccc(Cl)cc32)c1 (centres undefined)	8 µM	10 µM				7 µM			
CC1(C)CC(NC(=S)Nc2cccc(C#N)c2)c2cc(Cl)ccc2O1 (centres undefined)	7 µM	10 µM	<5	<5	6 µM	6 µM	<5		
CC1(C)CC(NC(=S)Nc2cccc(C#N)c2)c2cc(F)ccc2O1 (centres undefined)	30 µM	39 µM			35 µM	33 µM			
CC1(C)CC(NC(=O)Nc2cccc(Cl)c2)c2cc(F)ccc2O1 (centres undefined)	39 µM	45 µM				38 µM			
CC1(C)CC(NC(=S)NCc2ccccc2)c2cc(F)ccc2O1 (centres undefined)	27 µM	40 µM				25 µM			
CC1(C)CC(NC(=S)Nc2ccc(C#N)cc2)c2cc(F)ccc2O1 (centres undefined)	11 µM	19 µM	3	3	5 µM	14 µM	3		
CCOC(=O)NC1CC(C)(C)Oc2ccc(Cl)cc21 (centres undefined)	> 100 µM								
CC1(C)CC(NC(=O)NCc2ccccc2)c2cc(F)ccc2O1 (centres undefined)	11 µM	49 µM				19 µM			
CC1(C)CC(NC(=S)NCc2ccccc2)c2cc(Cl)ccc2O1 (centres undefined)	64 µM	99 µM				43 µM			
CC(C)NC1=NS(=O)(=O)c2cc(F)c(Cl)cc2N1	> 100 µM								
CC1(C)CC(NC(=S)Nc2cccc([N+](=O)[O-])c2)c2cc(Cl)ccc2O1 (centres undefined)	3 µM	4 µM	3	3	6 µM	3 µM	3	Active	inactive
O=[N+]([O-])c1ccc(NC(=S)NC2CCOc3ccc(Cl)cc32)cc1 (centres undefined)	8 µM	12 µM				6 µM			
COc1ccc(Cl)cc1CNC(=S)Nc1cccc([N+](=O)[O-])c1	32 µM					23 µM			
CC(C)NC(=O)NC1CC(C)(C)Oc2ccc(Cl)cc21 (centres undefined)	62 µM	> 100 µM				85 µM			
CC1(C)CC(NC(=S)Nc2ccc([N+](=O)[O-])cc2)c2cc(F)ccc2O1 (centres undefined)	3 µM	5 µM	5	5	4 µM	3 µM	5	Active	inactive
COc1ccccc1NC(=S)NC1CC(C)(C)Oc2ccc(Br)cc21 (centres undefined)	22 µM	42 µM				40 µM			
CCC(C)(C)NC1=NS(=O)(=O)c2cc(Cl)ccc2N1	> 100 µM								
CC1(C)CC(NC(=S)Nc2cccc(C#N)c2)c2cc(Br)ccc2O1 (centres undefined)	6 µM	9 µM	<5	<5	7 µM	4 µM	<5		
